ChEMBL document CHEMBL3244410, “Thymidylate synthetase inhibitors. Synthesis of N-substituted 5-aminomethyl-2'-deoxyuridine 5'-phosphates” (J Med Chem, 1977)

Columns and labels:
[1] = Competitive inhibition of purified Escherichia coli thymidylate synthetase using t5-[3H]-2'-deoxyuridine 5'-phosphate as substrate after 7 mins by double reciprocal plot method
Outline: (§1)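 Thymidylate synthetase was purified from E. coli, calf thymus or Ehrlich ascites tumor cells. Inhibition constants came from double-reciprocal plots of velocity against substrate concentration. Each plot used five substrate concentrations and at least two inhibitor concentrations.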

[2] = molecular target: T1, Thymidylate synthase (Bos taurus, UniProt Q2TA32); assay: Competitive inhibition of purified calf thymus thymidylate synthetase using 5-[3H]-2'-deoxyuridine 5'-phosphate as substrate after 7 mins by double reciprocal plot method; outline: as §1
T1 sequence (Q2TA32 whole entry): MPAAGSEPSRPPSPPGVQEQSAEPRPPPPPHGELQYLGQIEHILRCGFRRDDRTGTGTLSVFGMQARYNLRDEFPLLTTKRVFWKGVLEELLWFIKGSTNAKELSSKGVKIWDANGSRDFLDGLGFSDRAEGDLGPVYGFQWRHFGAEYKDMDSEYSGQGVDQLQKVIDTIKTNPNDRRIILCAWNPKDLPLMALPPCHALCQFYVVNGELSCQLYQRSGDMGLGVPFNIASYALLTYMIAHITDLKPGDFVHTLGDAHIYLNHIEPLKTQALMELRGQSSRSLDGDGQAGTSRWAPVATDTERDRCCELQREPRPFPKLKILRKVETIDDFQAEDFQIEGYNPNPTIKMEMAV

[3] = Ratio of Ki for purified mouse Ehrlich ascites tumor cell thymidylate synthetase to Ki for purified calf thymus thymidylate synthetase
[4] = molecular target: Thymidylate synthase (Mus musculus, UniProt P07607); assay: Competitive inhibition of purified mouse Ehrlich ascites tumor cell thymidylate synthetase using 5-[3H]-2'-deoxyuridine 5'-phosphate as substrate after 7 mins by double reciprocal plot method; outline: as §1
Sequence of Thymidylate synthase (Mus musculus, UniProt P07607) (P07607 whole entry): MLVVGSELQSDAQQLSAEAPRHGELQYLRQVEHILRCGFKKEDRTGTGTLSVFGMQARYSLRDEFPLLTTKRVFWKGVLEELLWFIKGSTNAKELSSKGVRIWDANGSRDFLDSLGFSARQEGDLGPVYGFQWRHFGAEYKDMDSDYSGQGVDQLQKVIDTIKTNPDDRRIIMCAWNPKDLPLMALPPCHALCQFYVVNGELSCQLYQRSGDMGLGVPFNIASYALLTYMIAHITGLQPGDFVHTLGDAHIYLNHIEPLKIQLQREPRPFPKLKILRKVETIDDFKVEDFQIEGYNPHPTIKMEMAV

[5] = molecular target: T1, Thymidylate synthase; assay: Noncompetitive inhibition of purified calf thymus thymidylate synthetase using 5-[3H]-2'-deoxyuridine 5'-phosphate as substrate after 7 mins by double reciprocal plot method; outline: as §1

Ki [2] | Ratio Ki [3] | Ki [4] | Ki [5] | SMILES | Ki [1]
3.1 µM | 4 | 14 µM |  | CN(C)CCNCc1cn([C@H]2C[C@H](O)[C@@H](COP(=O)(O)O)O2)c(=O)[nH]c1=O | 6 µM
8 µM |  | 6.5 µM |  | O=c1ccn([C@H]2C[C@H](O)[C@@H](COP(=O)(O)O)O2)c(=O)[nH]1 [DEOXYURIDINE MONOPHOSPHATE] | 7.6 µM
 |  | 27 µM | 43 µM | O=c1[nH]c(=O)n([C@H]2C[C@H](O)[C@@H](COP(=O)(O)O)O2)cc1CN1CCCC1 | 56 µM
110 µM |  | 73 µM |  | CN(C)Cc1cn([C@H]2C[C@H](O)[C@@H](COP(=O)(O)O)O2)c(=O)[nH]c1=O | 90 µM
